# Experimental data reported in ChEMBL document CHEMBL1156693, “Novel N-(phosphonomethyl) glycine derivatives: Design, characterization and biological activity” (Eur J Med Chem, 2008).
# pIC50: −log10 of the molar value. The source made the active and inactive calls. The rule behind the calls is not given here.
# How the values were obtained:
# [1] = tested on: Mus musculus; assay: Clastogenic effect on C57BL mouse assessed as number of metaphase chromosomal fragments in bone marrow cells at 100 mg/kg, ip after 48 hrs; format: functional; details: route intraperitoneal
# In short: (§1)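 Inbred male and female C57Bl mice, groups of 3 males + 3 females, dosed i.p. (0.9% NaCl vehicle/negative control); mitomycin C 3.5 mg/kg positive control. Colchicine 40 mg/kg i.p. 1 h before femoral bone marrow harvest; hypotonic 0.075 M KCl 20 min at 37 °C, methanol-acetic acid fixation, Giemsa stain; ≥50 metaphases per animal scored; group mean ± SE.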
# [2] = tested on: HD-MY-Z; assay: Cytotoxicity against human HD-MY-Z cells after 72 hrs by MTT assay; format: functional, cell-based
# In short: (§2)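 Cells at 37 °C, 5% CO2; 293T in DMEM, others in RPMI 1640, both with 2 mM L-glutamine and 10% FCS. Seeded 10⁴ cells/well, 24 h preincubation, then compounds 0.195–200 µM (DMSO ≤1% final) for 72 h continuous. MTT added, 4 h, formazan dissolved in 5% formic acid-acidified DMSO, absorbance read; IC50 = concentration giving 50% survival decrease.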
# [3] = tested on: LAMA-84; assay: Cytotoxicity against human LAMA-84 cells after 72 hrs by MTT assay; format: functional, cell-based; details: LAMA-84, 72 h; in short: as §2
# [4] = tested on: Mus musculus; assay: Clastogenic effect on C57BL mouse assessed as number of metaphase chromosomal breaks in bone marrow cells at 10 mg/kg, ip after 24 hrs; format: functional; details: route intraperitoneal; in short: as §1
# [5] = tested on: DOHH-2; assay: Cytotoxicity against human DOHH2 cells after 72 hrs by MTT assay; format: functional, cell-based; details: DOHH-2, 72 h; in short: as §2
# [6] = tested on: Mus musculus; assay: Clastogenic effect on C57BL mouse assessed as mitotic index in bone marrow cells at 100 mg/kg, ip after 48 hrs; format: functional; details: route intraperitoneal
# In short: (§3)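 C57Bl mice (3 males + 3 females per group) given compound i.p.; saline controls. Colchicine 40 mg/kg i.p. 1 h before bone marrow harvest from femur; hypotonic KCl, fixed, Giemsa-stained slides. Mitotic index = dividing cells counted among 1500 cells per animal; per-animal values averaged as group mean ± SE.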
# [7] = tested on: Mus musculus; assay: Clastogenic effect on C57BL mouse assessed as bone marrow cells with abberation at 100 mg/kg, ip after 24 hrs; format: functional; details: route intraperitoneal; in short: as §1
# [8] = tested on: Mus musculus; assay: Clastogenic effect on C57BL mouse assessed as number of metaphase chromosomal centromere/centromeric fusion in bone marrow cells at 10 mg/kg, ip after 24 hrs; format: functional; details: route intraperitoneal; in short: as §1
# [9] = tested on: K562; assay: Cytotoxicity against human K562 cells after 72 hrs by MTT assay; format: functional, cell-based; details: K562, 72 h; in short: as §2
# [10] = tested on: Mus musculus; assay: Clastogenic effect on C57BL mouse assessed as bone marrow cells with abberation at 10 mg/kg, ip after 48 hrs; format: functional; details: route intraperitoneal; in short: as §1
# [11] = tested on: Mus musculus; assay: Clastogenic effect on C57BL mouse assessed as number of metaphase chromosome telomere/telomeric fusion in bone marrow cells at 10 mg/kg, ip after 48 hrs; format: functional; details: route intraperitoneal; in short: as §1
# [12] = tested on: EJ; assay: Cytotoxicity against human EJ cells after 72 hrs by MTT assay; format: functional, cell-based; in short: as §2
# [13] = tested on: Mus musculus; assay: Clastogenic effect on C57BL mouse assessed as number of metaphase chromosome telomere/telomeric fusion in bone marrow cells at 100 mg/kg, ip after 24 hrs; format: functional; details: route intraperitoneal; in short: as §1
# [14] = tested on: Mus musculus; assay: Clastogenic effect on C57BL mouse assessed as number of metaphase chromosome telomere/telomeric fusion in bone marrow cells at 10 mg/kg, ip after 24 hrs; format: functional; details: route intraperitoneal; in short: as §1
# [15] = tested on: Mus musculus; assay: Clastogenic effect on C57BL mouse assessed as bone marrow cells with abberation at 100 mg/kg, ip after 48 hrs; format: functional; details: route intraperitoneal; in short: as §1
# [16] = tested on: HL-60; assay: Cytotoxicity against human HL60 cells after 72 hrs by MTT assay; format: functional, cell-based; details: HL-60, 72 h; in short: as §2
# [17] = tested on: Mus musculus; assay: Clastogenic effect on C57BL mouse assessed as number of metaphase chromosomal breaks in bone marrow cells at 10 mg/kg, ip after 48 hrs; format: functional; details: route intraperitoneal; in short: as §1
# [18] = tested on: Mus musculus; assay: Clastogenic effect on C57BL mouse assessed as number of metaphase chromosomal centromere/centromeric fusion in bone marrow cells at 100 mg/kg, ip after 24 hrs; format: functional; details: route intraperitoneal; in short: as §1
# [19] = tested on: Mus musculus; assay: Clastogenic effect on C57BL mouse assessed as mitotic index in bone marrow cells at 100 mg/kg, ip after 24 hrs; format: functional; details: route intraperitoneal; in short: as §3
# [20] = tested on: Mus musculus; assay: Clastogenic effect on C57BL mouse assessed as number of metaphase chromosomal fragments in bone marrow cells at 10 mg/kg, ip after 48 hrs; format: functional; details: route intraperitoneal; in short: as §1
# [21] = tested on: DOHH-2; assay: Induction of apoptosis in human DOHH2 cells assessed as increase in histone-associated oligonucleotide level after 24 hrs by ELISA; format: functional, cell-based
# In short: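 DOHH-2 cells exposed 24 h to equitoxic compound concentrations versus untreated control; cytosolic fractions of 1 × 10⁴ cells used in sandwich ELISA (anti-histone capture, peroxidase-conjugated anti-DNA detection) for histone-associated DNA fragments, read at 405 nm; means ± SD of three independent experiments.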
# [22] = tested on: Mus musculus; assay: Clastogenic effect on C57BL mouse assessed as number of metaphase chromosomal breaks in bone marrow cells at 100 mg/kg, ip after 24 hrs; format: functional; details: route intraperitoneal; in short: as §1
# [23] = tested on: Mus musculus; assay: Clastogenic effect on C57BL mouse assessed as bone marrow cells with abberation at 10 mg/kg, ip after 24 hrs; format: functional; details: route intraperitoneal; in short: as §1
# [24] = tested on: Mus musculus; assay: Clastogenic effect on C57BL mouse assessed as number of metaphase chromosomal fragments in bone marrow cells at 10 mg/kg, ip after 24 hrs; format: functional; details: route intraperitoneal; in short: as §1
# [25] = tested on: Mus musculus; assay: Clastogenic effect on C57BL mouse assessed as number of metaphase chromosome telomere/telomeric fusion in bone marrow cells at 100 mg/kg, ip after 48 hrs; format: functional; details: route intraperitoneal; in short: as §1
# [26] = tested on: Mus musculus; assay: Clastogenic effect on C57BL mouse assessed as number of metaphase chromosomal centromere/centromeric fusion in bone marrow cells at 10 mg/kg, ip after 48 hrs; format: functional; details: route intraperitoneal; in short: as §1
# [27] = tested on: Mus musculus; assay: Clastogenic effect on C57BL mouse assessed as number of metaphase chromosomal centromere/centromeric fusion in bone marrow cells at 100 mg/kg, ip after 48 hrs; format: functional; details: route intraperitoneal; in short: as §1
# [28] = tested on: Mus musculus; assay: Clastogenic effect on C57BL mouse assessed as mitotic index in bone marrow cells at 10 mg/kg, ip after 24 hrs; format: functional; details: route intraperitoneal; in short: as §3
# [29] = Cytotoxicity against human 293T after 72 hrs by MTT assay; format: cell-based; details: HEK-293T; in short: as §2
# [30] = tested on: Mus musculus; assay: Clastogenic effect on C57BL mouse assessed as number of metaphase chromosomal breaks in bone marrow cells at 100 mg/kg, ip after 48 hrs; format: functional; details: route intraperitoneal; in short: as §1
# [31] = tested on: Mus musculus; assay: Clastogenic effect on C57BL mouse assessed as number of metaphase chromosomal fragments in bone marrow cells at 100 mg/kg, ip after 24 hrs; format: functional; details: route intraperitoneal; in short: as §1
# [32] = tested on: Mus musculus; assay: Clastogenic effect on C57BL mouse assessed as mitotic index in bone marrow cells at 10 mg/kg, ip after 48 hrs; format: functional; details: route intraperitoneal; in short: as §3
# [33] = tested on: Mus musculus; assay: Clastogenic effect on C57BL mouse assessed as mitotic index in bone marrow cells at 3.5 mg/kg, ip after 24 hrs; format: functional; details: route intraperitoneal
# In short: (§4)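 Inbred male and female C57Bl mice (20.0 ± 1.5 g), groups of 3 males + 3 females, 5 controls given 0.9% NaCl. Single i.p. dose. Colchicine 40 mg/kg i.p. 1 h before femoral bone marrow harvest. Cells in 0.075 M KCl for 20 min at 37 °C, fixed in methanol–acetic acid (3:1), stained with 5% Giemsa. At least 50 metaphases scored per animal for breaks, fragments, centromere/centromeric and telomere/telomeric fusions. Mitotic index from 1500 cells per animal. Group mean ± SE.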
# [34] = tested on: Mus musculus; assay: Clastogenic effect on C57BL mouse assessed as number of metaphase chromosomal fragments in bone marrow cells at 3.5 mg/kg, ip after 24 hrs; format: functional; details: route intraperitoneal; in short: as §4
# [35] = tested on: Mus musculus; assay: Clastogenic effect on C57BL mouse assessed as number of metaphase chromosomal breaks in bone marrow cells at 3.5 mg/kg, ip after 24 hrs; format: functional; details: route intraperitoneal; in short: as §4
# [36] = tested on: Mus musculus; assay: Clastogenic effect on C57BL mouse assessed as bone marrow cells with abberation at 3.5 mg/kg, ip after 24 hrs; format: functional; details: route intraperitoneal; in short: as §4
# [37] = tested on: Mus musculus; assay: Clastogenic effect on C57BL mouse assessed as number of metaphase chromosomal centromere/centromeric fusion in bone marrow cells at 3.5 mg/kg, ip after 24 hrs; format: functional; details: route intraperitoneal; in short: as §4
# [38] = tested on: Mus musculus; assay: Clastogenic effect on C57BL mouse assessed as number of metaphase chromosome telomere/telomeric fusion in bone marrow cells at 3.5 mg/kg, ip after 24 hrs; format: functional; details: route intraperitoneal; in short: as §4
Compound,Activity [1],pIC50 [2],pIC50 [3],Activity [4],pIC50 [5],Activity [6],Activity [7],Activity [8],pIC50 [9],Activity [10],Activity [11],pIC50 [12],Activity [13],Activity [14],Activity [15],pIC50 [16],Activity [17],Activity [18],Activity [19],Activity [20],also measured
COP(=O)(CNC1(C(=O)O)CCCCCCCCCCC1)OC,6,4.17,4.17,4,4.70,12.82%,4.29%,11,4.33,5%,0,3.96,0,0,10%,4.38,2,11,11.82%,1,Activity [21]: Active; Activity [22]: 4; Activity [23]: 5.57%; Activity [24]: 2; Activity [25]: 2; Activity [26]: 12; Activity [27]: 11; Activity [28]: 11.13%; pIC50 [29]: 3.80; Activity [30]: 6; Activity [31]: 0; Activity [32]: 8.6%
COP(=O)(CNC1(C(=O)O)CCCCCC1)OC,0,3.77,4.04,3,4.06,12%,3.33%,7,4.00,1%,0,3.82,0,0,2.72%,4.07,0,3,13.24%,0,Activity [22]: 7; Activity [23]: 2.85%; Activity [24]: 0; Activity [25]: 0; Activity [26]: 3; Activity [27]: 3; Activity [28]: 14.37%; pIC50 [29]: < 3.70; Activity [30]: 4; Activity [31]: 0; Activity [32]: 9.58%
COP(=O)(CNC1(C(=O)O)CCCCC1)OC,0,3.78,4.01,4,4.07,9.23%,8.34%,11,3.89,5.33%,0,3.94,0,0,7.42%,3.87,6,20,7.15%,1,Activity [22]: 7; Activity [23]: 5.33%; Activity [24]: 0; Activity [25]: 0; Activity [26]: 9; Activity [27]: 12; Activity [28]: 7.27%; pIC50 [29]: < 3.70; Activity [30]: 14; Activity [31]: 1; Activity [32]: 6.71%
CO[C@@]12[C@H](COC(N)=O)C3=C(C(=O)C(C)=C(N)C3=O)N1C[C@@H]1N[C@@H]12 [MITOMYCIN],–,–,–,–,–,–,–,–,–,–,–,–,–,–,–,–,–,–,–,–,Activity [33]: 5.49%; Activity [34]: 13; Activity [35]: 10; Activity [36]: 46.67%; Activity [37]: 11; Activity [38]: 0
COP(=O)(CNC1(C(=O)O)CCCCCCC1)OC,0,3.89,4.15,2,4.43,9.67%,5.43%,10,4.10,4.67%,0,3.94,1,0,5%,4.13,0,11,13.06%,1,Activity [21]: Active; Activity [22]: 4; Activity [23]: 3.71%; Activity [24]: 1; Activity [25]: 0; Activity [26]: 14; Activity [27]: 12; Activity [28]: 11.35%; pIC50 [29]: 3.75; Activity [30]: 3; Activity [31]: 3; Activity [32]: 13.95%
COP(=O)(CNC1(C(=O)O)CCCC1)OC,0,< 3.70,3.79,7,3.84,8.33%,7%,9,< 3.70,5.77%,1,< 3.70,0,0,6.4%,3.80,6,10,10.97%,0,Activity [22]: 8; Activity [23]: 4.85%; Activity [24]: 1; Activity [25]: 2; Activity [26]: 13; Activity [27]: 8; Activity [28]: 10.39%; pIC50 [29]: < 3.70; Activity [30]: 6; Activity [31]: 3; Activity [32]: 10.66%
